A short description of series [1]: Retardation factor of the compound measured at 400 V for 4 hrs by paper electrophoresis. Type of series: physicochemical.
The nature of series [2]: Retardation factor of the compound using 1-butanol-acetic acid-water at ratio of 4:3:3 as solvent system by thin layer chromatography. Particulars: buffer. Type of series: physicochemical.
A short description of series [3]: Retardation factor of the compound using 1-butanol-pyridine-0.6 M ammonium acetate in 0.1% aqueous acetic acid at ratio of 5:3:11 (v/v) as solvent system by partition chromatography. Type of series: physicochemical. As to conditions: buffer.
Series [4] in a line: Retardation factor of the compound using 1-butanol-pyridine-acetic acid-water at ratio of 6.0:6.0:1.2:4.8 as solvent system by thin layer chromatography. Format: physicochemical. Particulars: buffer.
The target in series [5] is T1, Opioid receptor (Rattus norvegicus) (UniProt P33533+P34975+P33535). The series can be described thus: Displacement of [3H]naloxone from opioid receptor in rat brain after 30 mins. Type of series: tissue-based. The method, boiled down:
(§1)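 Rat brain homogenate (2-mL aliquots, ca. 1 mg wet weight) incubated with […] [3H]naloxone (25 Ci/mmol) for 30 min at 25 °C, with test peptides at three to five concentrations. Each concentration run as three separate sets of duplicates. ID50 taken from log-probit plots. The relative value is expressed against natural sheep beta-endorphin.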
(In general: Loss of bound radioactivity is the signal in a displacement assay; it reports binding, not function.)

The target of series [6] is T1, Opioid receptor (Rattus norvegicus). Briefly: Modulation of opioid receptor in rat vas deferens assessed as inhibition of electrically evoked contractions. Type of series: tissue-based. The method, boiled down:
(§2)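 Rat vas deferens, electrically stimulated; depression of contractions recorded over five increasing concentrations. Each concentration is the mean from six different tissues. ID50 derived from log-probit plots. The relative value and ratio are expressed against natural sheep beta-endorphin.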

Series [7] has the same target. Briefly: Displacement of [3H]naloxone from opioid receptor in rat brain after 30 mins relative to natural sheep beta-endorphin. Format: tissue-based. The method, boiled down:
as §1

Series [8] has the same target. The series can be described thus: Modulation of opioid receptor in rat vas deferens assessed as inhibition of electrically evoked contractions relative to natural sheep beta-endorphin. Details: scale not given: the % may be the effect or the level left. Format: tissue-based. The method, boiled down: as §2
The species entered for series [9] is Cavia porcellus. Briefly: Modulation of opioid receptor in guinea pig ileum assessed as inhibition of electrically evoked contractions. Format: tissue-based. The method, boiled down:
(§3)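 Guinea pig ileum, electrically stimulated; depression of contractions measured. Each tissue received increasing concentrations of only one compound, to avoid tachyphylaxis seen with repeat doses given 30 min apart. ID50 taken from log-probit plots of five increasing concentrations, each the mean from six tissues. The relative value is expressed against natural sheep beta-endorphin.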

For series [10], the species on record is Cavia porcellus. Briefly: Modulation of opioid receptor in guinea pig ileum assessed as inhibition of electrically evoked contractions relative to natural sheep beta-endorphin. On the set-up: scale not given: the % may be the effect or the level left. Format: tissue-based. The procedure, abridged:
as §3

As to `CC[C@H](C)[C@H](NC(=O)[C@H](C)NC(=O)[C@H](CC(N)=O)NC(=O)[C@H](CCCCN)NC(=O)[C@H](Cc1ccccc1)NC(=O)[C@H](CC(C)C)NC(=O)[C@@H](NC(=O)[C@@H](NC(=O)[C@H](CC(C)C)NC(=O)[C@@H]1CCCN1C(=O)[C@@H](NC(=O)[C@H](CCC(N)=O)NC(=O)[C@H](CO)NC(=O)[C@H](CCCCN)NC(=O)[C@H](CCC(=O)O)NC(=O)[C@H](CO)NC(=O)[C@@H](NC(=O)[C@H](CC[S+](C)[O-])NC(=O)[C@H](Cc1ccccc1)N(C)C(=O)CNC(=O)[C@@H](C)NC(=O)[C@@H](N)Cc1ccc(O)cc1)[C@@H](C)O)[C@@H](C)O)C(C)C)[C@@H](C)O)C(=O)N[C@H](C(=O)N[C@@H](CCCCN)C(=O)N[C@@H](CC(N)=O)C(=O)N[C@@H](C)C(=O)N[C@@H](Cc1ccc(O)cc1)C(=O)N[C@@H](CCCCN)C(=O)N[C@@H](CCCCN)C(=O)NCC(=O)N[C@@H](CCC(=O)O)C(=O)O)[C@@H](C)CC` (some centres undefined), the Rf is given as 0.47 in [1], 0.061 in series [2], 0.21 in [3] and 0.42 in [4].

For BETA-ENDORPHIN [listing 1 of 2 here], the Rf in [1] is reported as 0.47; in [2] it was 0.077; in series [3] it was 0.2; in series [4] it was 0.45.

For the compound BETA-ENDORPHIN [listing 2 of 2 here], the ID50 was 10 nM in series [5], 130 nM in series [6] and 27 nM in the series listed under Cavia porcellus [9]. Further, the Activity (in series [7]; in [8]; in the series listed under Cavia porcellus [10]) was 100% each time.

Source of the values: ChEMBL document CHEMBL3244050, “Synthesis and biological activity of beta-endorphin and analogues. Additional evidence for multiple opiate receptors” (J Med Chem, 1978).
